Source: ChEMBL document CHEMBL1140440, “Simple but highly effective three-dimensional chemical-feature-based pharmacophore model for diketo acid derivatives as hepatitis C virus RNA-dependent RNA polymerase inhibitors” (J Med Chem, 2005)

molecular target: RNA-directed RNA polymerase (Hepacivirus hominis, UniProt O39930); assay: Inhibitory concentration against NS5B HCV polymerase using [alpha-32P]UTP as radioligand (30 degree C for 2 h, at pH 7.5 with Tris-HCl buffer)
Method in brief: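 Recombinant HCV RdRp (1 nM) in 20 mM Tris-HCl pH 7.5, 5 mM MgCl2, 1 mM DTT, 1 mM EDTA, RNase inhibitor, 50 µg/mL actinomycin D, 10 µg/mL RNA template, 0.5 mM ATP/CTP/GTP, [α-32P]UTP, limiting nucleotide 10 µM. 30 °C, 2 h; proteinase K stop, extraction, urea-PAGE, phosphorimaging. IC50s rescaled by a reference inhibitor's measured/literature IC50 ratio.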

RNA-directed RNA polymerase, sequence (O39930 whole entry): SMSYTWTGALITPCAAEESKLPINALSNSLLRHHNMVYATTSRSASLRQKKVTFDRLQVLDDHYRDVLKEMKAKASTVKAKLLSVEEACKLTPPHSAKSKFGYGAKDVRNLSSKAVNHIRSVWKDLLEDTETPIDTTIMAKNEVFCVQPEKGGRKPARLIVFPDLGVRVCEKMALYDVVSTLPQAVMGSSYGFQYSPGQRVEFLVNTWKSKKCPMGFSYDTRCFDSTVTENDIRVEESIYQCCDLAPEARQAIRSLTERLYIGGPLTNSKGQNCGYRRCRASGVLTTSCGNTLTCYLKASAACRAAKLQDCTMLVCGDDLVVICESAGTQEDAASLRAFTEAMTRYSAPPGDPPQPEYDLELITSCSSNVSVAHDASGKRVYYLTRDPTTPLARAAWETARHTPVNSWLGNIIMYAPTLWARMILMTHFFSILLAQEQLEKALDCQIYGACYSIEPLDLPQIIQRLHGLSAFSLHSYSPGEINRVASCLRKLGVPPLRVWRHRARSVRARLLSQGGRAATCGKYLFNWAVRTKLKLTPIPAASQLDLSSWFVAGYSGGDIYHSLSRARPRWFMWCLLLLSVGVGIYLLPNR

Row | Compound | IC50
1 | O=C(O)C(=O)/C=C(\O)c1ccccc1 | 5.6 µM
2 | O=C(O)C(=O)/C=C(\O)c1cccc(O)c1 | 1 µM
3 | O=C(O)C(=O)/C=C(\O)c1cccn1Cc1ccc2ccccc2c1 | 13 µM
4 | O=C(O)C(=O)/C=C(\O)c1cccc(Oc2ccccc2)c1 | 19 µM
5 | O=C(O)C(=O)/C=C(\O)c1ccccc1Cc1ccc(F)cc1 | 8.3 µM
6 | N#CCCCOc1ccccc1/C(O)=C/C(=O)C(=O)O | 0.38 µM
7 | O=C(O)C(=O)/C=C(\O)c1ccc(N2CCCCC2)s1 | 8.2 µM
8 | O=C(O)C(=O)/C=C(\O)c1cnc2cc(Cl)ccc2c1O | 26 µM
9 | O=C(O)C(=O)/C=C(\O)c1cccc(-c2ccccc2)c1 | 28 µM
10 | CCCCS(=O)(=O)N1CCCC(Cc2ccc(Cl)cc2)(/C(O)=C/C(=O)C(=O)O)C1 (stereo unspecified) | 81.4 µM
11 | O=C(O)C(=O)/C=C(\O)c1ccc(Cc2cccc(Cl)c2)s1 | 82 µM
12 | COc1ccc(Cn2cccc2/C=C/C(O)=C/C(=O)C(=O)O)cc1 | 16 µM
13 | N#Cc1cccc(Cl)c1COc1cc(O)cc(/C(O)=C/C(=O)C(=O)O)c1 | 0.1 µM
14 | O=C(O)C(=O)/C=C(\O)c1cccc(NS(=O)(=O)c2cc(Cl)c(Cl)cc2Cl)c1 | 0.049 µM
15 | O=C(O)C(=O)/C=C(\O)c1cc2c(s1)-c1cc(F)ccc1OC2 | 27 µM
16 | O=C(O)C(=O)/C=C(\O)c1ccco1 | 50 µM
17 | O=C(O)C(=O)/C=C(\O)c1ccsc1Cc1ccc(F)cc1 | 18 µM
18 | O=C(O)C(=O)/C=C(\O)c1ccc(-c2ccc(F)c(Cl)c2)o1 | 41 µM
19 | O=C(O)C(=O)/C=C(\O)c1cc(I)cn1Cc1ccc(F)cc1 | 18 µM
20 | O=C(O)C(=O)/C=C(\O)c1cccc(N2CCCC2)c1 | 84 µM
21 | O=C(O)C(=O)/C=C(\O)c1sccc1Cc1cccc(F)c1 | 9.9 µM
22 | Cc1cccc(/C(O)=C/C(=O)C(=O)O)c1 | 12 µM
23 | COc1cccc(Cn2cccc2/C(O)=C/C(=O)C(=O)O)c1 | 7.6 µM
24 | O=C(O)C(=O)/C=C(\O)c1cccc(OCc2ccsc2C(=O)O)c1 | 0.95 µM
25 | O=C(O)C(=O)/C=C(O)/C=C/c1c[nH]c2ccc(Cl)cc12 | 18 µM
26 | N#Cc1cc(Cl)c(Cl)cc1COc1cccc(/C(O)=C/C(=O)C(=O)O)c1 | 0.056 µM
27 | O=C(O)C(=O)/C=C(\O)c1cccn1Cc1ccccc1Cl | 24 µM
28 | Cc1ccccc1Cn1cccc1/C=C/C(O)=C/C(=O)C(=O)O | 18 µM
29 | Cc1ccc(Cn2cccc2/C=C/C(O)=C/C(=O)C(=O)O)cc1 | 28 µM

The remaining lines, values ahead:

Row | IC50 | Compound
30 | 8 µM | O=C(O)C(=O)/C=C(\O)c1cccc(OCc2ccccc2)c1
31 | 6 µM | O=C(O)C(=O)/C=C(\O)c1cccc(OCc2cc(-c3ccccc3)on2)c1
32 | 19 µM | O=C(O)C(=O)/C=C(\O)c1cccc(NC(=O)C(=O)O)c1
33 | 65 µM | O=C(O)C(=O)/C=C(\O)c1ccc(Cc2ccc(F)cc2)s1
34 | 21 µM | Cn1cc(/C(O)=C/C(=O)C(=O)O)cc1Cc1cccc(F)c1
35 | 50 µM | O=C(O)C(=O)/C=C(\O)c1cccc(OCc2cccc(Oc3ccccc3)c2)c1
36 | 58 µM | Cc1ccc(/C(O)=C/C(=O)C(=O)O)o1
37 | 74 µM | O=C(O)C(=O)/C=C(\O)c1ccc(Cc2cccc(F)c2)s1
38 | 40 µM | COc1cccc(/C(O)=C/C(=O)C(=O)O)c1
39 | 4 µM | O=C(O)C(=O)/C=C(\O)c1ccsc1
40 | 4.6 µM | N#Cc1cccc(Cn2ccc(/C(O)=C/C(=O)C(=O)O)c2)c1
41 | 68 µM | O=C(O)C(=O)/C=C(\O)c1ccc(Cc2ccccc2)s1
42 | 0.11 µM | N#CCCCOc1ccc(O)cc1/C(O)=C/C(=O)C(=O)O
43 | 6.7 µM | O=C(O)C(=O)/C=C(\O)C12C[C@H]3C[C@@H](C1)C[C@@H](C2)C3
44 | 7.4 µM | O=C(O)C(=O)/C=C(\O)c1cccn1Cc1c(F)cccc1F
45 | 6.3 µM | N#Cc1ccccc1Cn1cccc1/C(O)=C/C(=O)C(=O)O
46 | 8.2 µM | Cc1cc(C)c(/C(O)=C/C(=O)C(=O)O)s1
47 | 18 µM | O=C(O)C(=O)/C=C(O)/C=C/c1cccn1Cc1cccc(F)c1
48 | 167 µM | Cc1sc(-c2ccccc2)cc1/C(O)=C/C(=O)C(=O)O

Row | IC50 | Compound
49 | 14 µM | Cc1cc(/C(O)=C/C(=O)C(=O)O)c(C)o1
50 | 48 µM | Cc1coc(C)c1/C(O)=C/C(=O)C(=O)O
51 | 0.14 µM | O=C(O)C(=O)/C=C(\O)c1cccc(NS(=O)(=O)c2cc(Cl)cc(Cl)c2)c1
52 | 16 µM | Cn1cc(C(=O)c2ccc(F)cc2)cc1/C=C/C(O)=C/C(=O)C(=O)O
53 | 13 µM | O=C(O)C(=O)/C=C(\O)c1cccn1Cc1ccc(O)cc1
54 | 44 µM | O=C(O)C(=O)/C=C(\O)c1ccccc1OCc1ccccc1
55 | 30 µM | O=C(O)C(=O)/C=C(\O)c1cccn1Cc1cccc(F)c1
56 | 0.67 µM | O=C(O)C(=O)/C=C(\O)c1cccc(OCc2cccc3ccccc23)c1
57 | 13 µM | N#CCCCCn1cccc1/C(O)=C/C(=O)C(=O)O
58 | 7.5 µM | O=C(O)C(=O)/C=C(\O)c1ccsc1Sc1cccc(Cl)c1
59 | 17 µM | O=C(O)C(=O)/C=C(\O)c1cccc(NCc2ccccc2)c1
60 | 29 µM | O=C(O)C(=O)/C=C(\O)c1cccn1Cc1ccccc1
61 | 2 µM | Cc1ccc(/C(O)=C/C(=O)C(=O)O)c(C)c1
62 | 80 µM | O=C(O)C(=O)/C=C(\O)c1ccsc1Cc1cccc(F)c1
63 | 32 µM | O=C(O)C(=O)/C=C(\O)c1cccc(Cc2cc(Br)cc(Br)c2)c1
64 | 50 µM | O=C(O)C(=O)/C=C(\O)c1cccc(OCc2ccc(-c3ccccc3)cc2)c1
65 | 93 µM | O=C(O)C(=O)/C=C(\O)c1cccn1Cc1ccc(F)cc1
66 | 1.4 µM | O=C(O)C(=O)/C=C(\O)c1cc(O)cc(OCc2ccccc2)c1
